Data from ChEMBL document CHEMBL5724801, “EUbOPEN Chemogenomics Library - Multiplex” (2024).
“And” between values parts separate entries of the source, which are not always exact repeats. Equal entries are not always repeated.

Test system: Fibroblast
Assay: Multiplex assay against human fibroblast
Assay type: toxicity, cell-based
In short: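 Values for tubulin, mitochondrial-mass and membrane-permeability phenotypes are per cents of cells with healthy nuclei. These cells were identified by CellPathfinder machine-learning gating of live cells that had been stained at seeding with Hoechst33342, BioTracker Green Microtubule Cytoskeleton Dye, MitoTracker Red and Annexin V Alexa Fluor 680 and imaged on a CQ1 microscope at 37°C and 5% CO2 after compound addition. The gating first set Hoechst high-intensity objects apart from normal cells, then split normal cells into healthy, pyknosed or fragmented nuclei, and pyknosed cells into mitotic or apoptotic.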

[1] = 12 h, 1 µM, compound concentration 1 uM
[2] = 12 h, 10 µM, compound concentration 10 uM
[3] = 24 h, 1 µM, compound concentration 1 uM
[4] = 24 h, 10 µM, compound concentration 10 uM
[5] = 48 h, 1 µM, compound concentration 1 uM
[6] = 48 h, 10 µM, compound concentration 10 uM

For C=CC(=O)Nc1cc(Nc2nccc(-n3cc(CN(C)C)c(-c4ccccc4)n3)n2)c(OC)cc1N1CCOCC1 [LAZERTINIB], the “Population Fragmented Nuclei (%)” value [1] was 17.06% and 10.42%, the “Population Healthy Nuclei (%)” value [1] was 39.41% and 72.59% and the “Population Hoechst High Intensity Objects (%)” value [1] was 0%. For the same molecule, the “Population Membrane Permeable-Phenotype (%)” value [1] was 5.97% and 4.26%, the “Population Mitochondria Different-Phenotype (%)” value [1] was 13.43% and 12.77% and the “Population Mitotic Cells (%)” value [1] was 97.3% and 84.09%. The “Population Normal (%)” value [1] was 100%, the “Population Pyknosed Nuclei (%)” value [1] was 43.53% and 16.99% and the “Population Tubulin-Different-Phenotype (%)” value [1] was 26.87% and 71.81%. The “Total Cell Count” value [1] was 170 and 259, the “Population Apoptotic (%)” value [2] was 18.84% and 24.56% and the “Population Fragmented Nuclei (%)” value [2] was 21.15% and 12.73%. For the same molecule, the “Population Healthy Nuclei (%)” value [2] was 34.62% and 72.47%, the “Population Hoechst High Intensity Objects (%)” value [2] was 0% and the “Population Membrane Permeable-Phenotype (%)” value [2] was 1.85% and 8.24%. The “Population Mitochondria Different-Phenotype (%)” value [2] was 48.15% and 27.24%, the “Population Mitotic Cells (%)” value [2] was 81.16% and 75.44% and the “Population Normal (%)” value [2] was 100%. The “Population Pyknosed Nuclei (%)” value [2] was 44.23% and 14.81%, the “Population Tubulin-Different-Phenotype (%)” value [2] was 55.56% and 80.65% and the “Total Cell Count” value [2] was 156 and 385. The “Population Fragmented Nuclei (%)” value [3] was 8.12% and 9.88%, the “Population Healthy Nuclei (%)” value [3] was 60.62% and 75.1% and the “Population Hoechst High Intensity Objects (%)” value [3] was 0%. The “Population Membrane Permeable-Phenotype (%)” value [3] was 6.19% and 3.68%, the “Population Mitochondria Different-Phenotype (%)” value [3] was 23.71% and 17.89% and the “Population Mitotic Cells (%)” value [3] was 90% and 52.63%. For the same molecule, the “Population Normal (%)” value [3] was 100%, the “Population Pyknosed Nuclei (%)” value [3] was 31.25% and 15.02% and the “Population Tubulin-Different-Phenotype (%)” value [3] was 34.02% and 66.32%. For the same molecule, the “Total Cell Count” value [3] was 160 and 253, the “Population Apoptotic (%)” value [4] was 52.31% and 34.69% and the “Population Healthy Nuclei (%)” value [4] was 37.75% and 81.53%. The “Population Hoechst High Intensity Objects (%)” value [4] was 0%, the “Population Membrane Permeable-Phenotype (%)” value [4] was 5.26% and 2.72% and the “Population Mitochondria Different-Phenotype (%)” value [4] was 43.86% and 34.14%. For the same molecule, the “Population Mitotic Cells (%)” value [4] was 47.69% and 65.31%, the “Population Normal (%)” value [4] was 100% and the “Population Tubulin-Different-Phenotype (%)” value [4] was 57.89% and 76.44%. For the same molecule, the “Total Cell Count” value [4] was 151 and 406, the “Population Apoptotic (%)” value [5] was 16.67% and 20.83% and the “Population Fragmented Nuclei (%)” value [5] was 12.14% and 10.42%. The “Population Healthy Nuclei (%)” value [5] was 77.46% and 80.31%, the “Population Hoechst High Intensity Objects (%)” value [5] was 0% and the “Population Membrane Permeable-Phenotype (%)” value [5] was 0.75% and 1.92%. For the same molecule, the “Population Mitochondria Different-Phenotype (%)” value [5] was 11.19% and 8.17%, the “Population Mitotic Cells (%)” value [5] was 83.33% and 79.17% and the “Population Normal (%)” value [5] was 100%. For the same molecule, the “Population Pyknosed Nuclei (%)” value [5] was 10.4% and 9.27%, the “Population Tubulin-Different-Phenotype (%)” value [5] was 27.61% and 62.5% and the “Total Cell Count” value [5] was 173 and 259. The “Population Apoptotic (%)” value [6] was 64.71% and 51.61%, the “Population Fragmented Nuclei (%)” value [6] was 24.65% and 10.26% and the “Population Healthy Nuclei (%)” value [6] was 51.41% and 82.52%. The “Population Hoechst High Intensity Objects (%)” value [6] was 0%, the “Population Membrane Permeable-Phenotype (%)” value [6] was 1.37% and 2.82% and the “Population Mitotic Cells (%)” value [6] was 35.29% and 48.39%. The “Population Normal (%)” value [6] was 100% and the “Population Tubulin-Different-Phenotype (%)” value [6] was 49.32% and 60.73%.
COC(=O)c1ccc2c(c1)NC(=O)/C2=C(\Nc1ccc(N(C)C(=O)CN2CCN(C)CC2)cc1)c1ccccc1 [NINTEDANIB] was tested, and the “Population Apoptotic (%)” value [1] was 16.28% and 33.33%, the “Population Fragmented Nuclei (%)” value [1] was 16.48% and 7.77% and the “Population Healthy Nuclei (%)” value [1] was 59.09% and 77.67%. The “Population Hoechst High Intensity Objects (%)” value [1] was 0%, the “Population Membrane Permeable-Phenotype (%)” value [1] was 6.73% and 3.75% and the “Population Mitochondria Different-Phenotype (%)” value [1] was 17.31% and 10%. For the same molecule, the “Population Mitotic Cells (%)” value [1] was 83.72% and 66.67%, the “Population Normal (%)” value [1] was 100% and the “Population Pyknosed Nuclei (%)” value [1] was 24.43% and 14.56%. For the same molecule, the “Population Tubulin-Different-Phenotype (%)” value [1] was 38.46% and 36.88%, the “Total Cell Count” value [1] was 176 and 206 and the “Population Apoptotic (%)” value [2] was 40.91% and 35.76%. The “Population Fragmented Nuclei (%)” value [2] was 5.54% and 1.86%, the “Population Healthy Nuclei (%)” value [2] was 51.47% and 66.87% and the “Population Hoechst High Intensity Objects (%)” value [2] was 0.65% and 0%. The “Population Membrane Permeable-Phenotype (%)” value [2] was 29.11% and 30.65%, the “Population Mitochondria Different-Phenotype (%)” value [2] was 33.54% and 14.24% and the “Population Mitotic Cells (%)” value [2] was 59.09% and 64.24%. The “Population Normal (%)” value [2] was 99.35% and 100%, the “Population Pyknosed Nuclei (%)” value [2] was 43% and 31.26% and the “Population Tubulin-Different-Phenotype (%)” value [2] was 51.27% and 85.14%. For the same molecule, the “Total Cell Count” value [2] was 309 and 483, the “Population Apoptotic (%)” value [3] was 16.22% and 30% and the “Population Fragmented Nuclei (%)” value [3] was 15.92% and 9.59%. For the same molecule, the “Population Healthy Nuclei (%)” value [3] was 65.67% and 76.71%, the “Population Hoechst High Intensity Objects (%)” value [3] was 0% and the “Population Membrane Permeable-Phenotype (%)” value [3] was 3.79% and 3.57%. For the same molecule, the “Population Mitochondria Different-Phenotype (%)” value [3] was 8.33% and 10.71%, the “Population Mitotic Cells (%)” value [3] was 83.78% and 70% and the “Population Normal (%)” value [3] was 100%. The “Population Pyknosed Nuclei (%)” value [3] was 18.41% and 13.7%, the “Population Tubulin-Different-Phenotype (%)” value [3] was 31.82% and 40.48% and the “Total Cell Count” value [3] was 201 and 219. The “Population Apoptotic (%)” value [4] was 45.74% and 54.65%, the “Population Fragmented Nuclei (%)” value [4] was 5.3% and 6.9% and the “Population Healthy Nuclei (%)” value [4] was 59.09% and 71.92%. The “Population Hoechst High Intensity Objects (%)” value [4] was 0.75% and 0%, the “Population Membrane Permeable-Phenotype (%)” value [4] was 12.18% and 13.36% and the “Population Mitochondria Different-Phenotype (%)” value [4] was 45.51% and 32.53%. For the same molecule, the “Population Mitotic Cells (%)” value [4] was 54.26% and 45.35%, the “Population Normal (%)” value [4] was 99.25% and 100% and the “Population Pyknosed Nuclei (%)” value [4] was 35.61% and 21.18%. For the same molecule, the “Population Tubulin-Different-Phenotype (%)” value [4] was 66.67% and 90.75%, the “Total Cell Count” value [4] was 266 and 406 and the “Population Apoptotic (%)” value [5] was 21.43% and 45%. For the same molecule, the “Population Fragmented Nuclei (%)” value [5] was 19.15% and 12.93%, the “Population Healthy Nuclei (%)” value [5] was 74.89% and 78.45% and the “Population Hoechst High Intensity Objects (%)” value [5] was 0%. The “Population Membrane Permeable-Phenotype (%)” value [5] was 0.57% and 1.65%, the “Population Mitotic Cells (%)” value [5] was 78.57% and 55% and the “Population Normal (%)” value [5] was 100%. For the same molecule, the “Population Pyknosed Nuclei (%)” value [5] was 5.96% and 8.62%, the “Population Tubulin-Different-Phenotype (%)” value [5] was 23.86% and 42.31% and the “Total Cell Count” value [5] was 235 and 232. The “Population Apoptotic (%)” value [6] was 60.29% and 65.38%, the “Population Fragmented Nuclei (%)” value [6] was 8.47% and 8.93% and the “Population Healthy Nuclei (%)” value [6] was 64.11% and 83.57%. The “Population Hoechst High Intensity Objects (%)” value [6] was 0%, the “Population Membrane Permeable-Phenotype (%)” value [6] was 9.43% and 8.97% and the “Population Mitochondria Different-Phenotype (%)” value [6] was 44.65% and 33.45%. The “Population Mitotic Cells (%)” value [6] was 39.71% and 34.62%, the “Population Normal (%)” value [6] was 100% and the “Population Tubulin-Different-Phenotype (%)” value [6] was 58.49% and 91.72%. The “Total Cell Count” value [6] was 248 and 347.
